The values that follow come from PMC6335621 (Chemical Science, 2018).

The nature of data set [1]: Stability in the solid state and in CDCl3 solution. It is filed as physicochemical.
The subject of the next data set is HCC827. In words: In vitro cytotoxicity. It is filed as cell-based, human. Particulars: read-out: IC50 HCC827; MTT assay, 72 h incubation. In a few lines: (§1)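 Cell lines: HeLa (cervical epithelial carcinoma), HepG2 (hepatocellular carcinoma), MCF-7 (breast carcinoma), HCT-116 (colorectal carcinoma), and HCC827 and NCI-H460 (non-small cell lung carcinoma).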
The next data set relates to HCT116. In words: In vitro cytotoxicity. It is filed as cell-based, human. Particulars: read-out: IC50 HCT116; MTT assay, 72 h incubation. In short, it runs like this: as §1
A further data set relates to HepG2. In words: In vitro cytotoxicity. The data set is classed as cell-based, human. To be noted: read-out: IC50 HepG2; MTT assay, 72 h incubation. In short, it runs like this: as §1
The subject of data set [2] is NCI-H460. As to the kind of experiment: Light-induced cytotoxicity assay. The data set is classed as cell-based, human. To be noted: for PI = IC50(dark)/IC50(light): NCI-H460, phototoxicity index. In a few lines: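 NCI-H460 cells were incubated with test compound, then exposed to visible light at 2.8 mW cm–2 for 1 h. […] Phototoxicity index = IC50(dark)/IC50(light).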

The test system of data set [3] is NCI-H460. As to the kind of experiment: In vitro cytotoxicity in the dark. The data set is classed as cell-based, human. Particulars: read-out: IC50 NCI-H460 (dark). In short, it runs like this: as §1
The conditions of data set [4]: in CHCl3; cited from earlier work.

[Ir^III(tmp)(BIMe)Cl] [1b]: in data set [1], the “Stable in the solid state and in CDCl3 solution for” value (“Stable” below) is recorded as 1 week.

As to `N.N.[Cl][Pt][Cl]` [Cisplatin], the IC50 was 9.61 ± 0.81 µM in the data set with HCC827; 6.94 ± 0.54 µM in the data set with HCT116; 6.18 ± 0.82 µM with HepG2; 4.61 ± 0.31 µM with NCI-H460 [2] (read-out: IC50 NCI-H460 (light), visible light irradiation 2.8 mW cm^–2 for 1 h); 3.96 ± 0.48 µM in the data set with NCI-H460 [3]. Besides, the “PI = IC50(dark)/IC50(light)” value with NCI-H460 [2] is 0.86; in the data set with NCI-H460 [2] (listed as cisplatin) it was less than 1.

Take [Ir^III(F20tpp)(BIMe)Cl] [1d]: in data set [1], the “Stable” value is 1 week.

For the compound [Ir^III(F20tpp)(IMe)Cl] [1c], the Decomposes within in data set [1] (under ambient conditions) was no more than 1 days.

For [Ir^III(tmp)(IMe)Cl] [1a], the “Stable” value in data set [1] was 1 week.

In the case of `C1=Cc2nc1c(-c1ccccc1)c1ccc([nH]1)c(-c1ccccc1)c1nc(c(-c3ccccc3)c3ccc([nH]3)c2-c2ccccc2)C=C1` [H2tpp], in data set [4], the “Φso (quantum yield of singlet oxygen production)” value was 0.55.
